Measurements pooled from the literature.
Each line is one published result; the experiments were not run side by side.
Target: Inhibitor of nuclear factor kappa-B kinase subunit alpha (CHUK, Homo sapiens, UniProt O15111)
Residues used in one study (O15111 1-745): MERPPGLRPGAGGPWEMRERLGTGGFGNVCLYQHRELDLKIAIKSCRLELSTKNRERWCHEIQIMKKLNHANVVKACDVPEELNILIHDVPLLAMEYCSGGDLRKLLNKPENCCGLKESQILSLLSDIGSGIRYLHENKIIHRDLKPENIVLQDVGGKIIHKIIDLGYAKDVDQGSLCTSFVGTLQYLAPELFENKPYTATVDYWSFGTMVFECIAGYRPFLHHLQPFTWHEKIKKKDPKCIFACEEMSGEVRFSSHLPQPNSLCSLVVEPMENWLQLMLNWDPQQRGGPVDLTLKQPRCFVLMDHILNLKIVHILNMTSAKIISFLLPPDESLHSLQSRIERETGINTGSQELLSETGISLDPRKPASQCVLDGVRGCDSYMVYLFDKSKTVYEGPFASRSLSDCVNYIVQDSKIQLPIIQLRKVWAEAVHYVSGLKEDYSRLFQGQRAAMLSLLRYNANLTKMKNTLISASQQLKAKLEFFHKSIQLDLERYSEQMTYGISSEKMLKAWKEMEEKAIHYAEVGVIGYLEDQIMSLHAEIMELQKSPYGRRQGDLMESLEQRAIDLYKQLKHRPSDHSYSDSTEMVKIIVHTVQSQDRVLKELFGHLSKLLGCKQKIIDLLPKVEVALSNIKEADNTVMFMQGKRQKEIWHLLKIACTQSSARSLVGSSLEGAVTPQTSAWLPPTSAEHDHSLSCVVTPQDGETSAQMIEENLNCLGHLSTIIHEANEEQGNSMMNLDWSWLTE

SMILES | assay | setting | measurement | result
O=C(Nc1nccs1)C(c1cc(F)ccc1O)N1Cc2ccccc2C1=O (stereo not drawn) | enzyme activity, inhibitor | 1 µM | inhibition | 16%
CCCCNc1ncc2c(-c3ccc(F)cc3)nn(C[C@H]3CC[C@H](N)CC3)c2n1 | target engagement in cells, inhibitor, chemoproteomics | 20 mM | inhibition | 4.9%
CC/C(=N\NC(=O)NCc1cccc(O)c1)c1ccc(O)c(C)c1O | enzyme activity, inhibitor | 0.1 µM | inhibition | 0.7%
CC(C)(O)[C@H]1CC[C@H](Nc2ccc3ncc(-c4cccc(C(F)(F)F)c4)n3n2)CC1 | enzyme activity, inhibitor | 1 µM | remaining activity | 83.6%
CC(C)(C)c1nc2c(s1)c1nc(N)ncc1c1ccc(NS(=O)(=O)c3c(F)cccc3F)c(F)c12 | enzyme activity, inhibitor, radiometric | 1 µM | remaining activity | 88%
CN(C)C(=O)Cn1cc(-c2nc(C3(c4ccc(-c5cnc(N)nc5)cc4)CC3)no2)cn1 | cell-free assay, competition with immobilised ligand | 1 µM | remaining binding | 100%
Cc1ccc(NC(=O)c2ccc(CN3CCN(C)CC3)cc2)cc1Nc1nc(-c2cccnc2)cs1 | cell-free assay | 0.5 µM | remaining signal | 96.2%
CN(C)c1ncnc(-c2ccc3nc(Nc4cc(CN5CCN(C(=O)CC(F)(F)F)CC5)ccn4)[nH]c3c2)c1Cl | cell-free assay, competition with immobilised ligand | 1 µM | remaining binding | 69%
CCCS(=O)(=O)Nc1ccc(F)c(C(=O)c2c[nH]c3ncc(-c4ccc(Cl)cc4)cc23)c1F | enzyme activity, inhibitor | 1 µM | inhibition | < 10%
Cc1c(C(=O)O)cc(-c2ccc(C3CCNCC3)cc2)c2ccc(-c3ccc(C(F)(F)F)cc3)cc12 | cell-free assay, competition with immobilised ligand | 1 µM | remaining binding | 98%
CC(C)c1ccc(NC(=O)c2cccs2)c(-c2nc3ccccc3[nH]c2=O)c1 | enzyme activity, inhibitor | 1 µM | activity vs control | 104%
CN([C@@H]1CCc2c(CC(=O)O)c3cc(S(C)(=O)=O)ccc3n2C1)S(=O)(=O)c1ccc(F)cc1 | cell-free assay, competition with immobilised ligand | 1 µM | remaining binding | 100%
CNC(=O)c1cc(Oc2ccc(NC(=O)Nc3ccc(Cl)c(C(F)(F)F)c3)cc2)ccn1 | enzyme activity, inhibitor | 10 µM | inhibition | -35%
Cc1ccc(Nc2nccc(N(C)c3ccc4c(C)n(C)nc4c3)n2)cc1S(N)(=O)=O | cell-free assay, inhibitor | 0.5 µM | remaining signal | 99.4%
CN([C@@H]1CCc2c(CC(=O)O)c3ccccc3n2C1)S(=O)(=O)c1ccc(F)cc1 | cell-free assay, competition with immobilised ligand | 1 µM | remaining binding | 100%
